In ChEMBL document CHEMBL2057069, “Benzoxazole and benzothiazole amides as novel pharmacokinetic enhancers of HIV protease inhibitors” (Bioorg Med Chem Lett, 2012):
Calls of active or inactive are those of the source. The rule behind the calls is not given here.

Tests used:
[1] = organism: Homo sapiens; assay: Inhibition of P-glycoprotein using taxol as substrate
[2] = AUC (0 to infinity) in dog at 7.5 mg/kg, po; type: ADME, organism-based, Canis lupus familiaris; design: time infinity, dose 7.5 mg/kg, route oral; settings: plasma
Summary of the method: (§1)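 Drug–drug interaction study in dogs, n = 3. The booster was given orally at 7.5 mg/kg as a PEG400 solution, 5 min before oral darunavir at 30 mg/kg. Darunavir plasma Cmax and AUC0–∞ were measured, with fold increase calculated against darunavir dosed alone.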

[3] = Cmax in dog at 7.5 mg/kg, po; type: ADME, organism-based, Canis lupus familiaris; design: dose 7.5 mg/kg, route oral; settings: in vivo; summary of the method: as §1
[4] = tested on: Canis familiaris; assay: Enhancement of darunavir AUC (0 to infinity) in dog at 7.5 mg/kg, po administered 5 mins prior to darunavir co-administration; type: ADME, organism-based, Canis lupus familiaris; design: dose 7.5 mg/kg, route oral; settings: in vivo
[5] = tested on: Canis familiaris; assay: Enhancement of darunavir Cmax in dog at 7.5 mg/kg, po administered 5 mins prior to darunavir co-administration; type: ADME, organism-based, Canis lupus familiaris; design: dose 7.5 mg/kg, route oral; settings: in vivo
[6] = Drug metabolism in dog hepatocytes at 2 uM after 2 hrs; type: ADME, cell-based, Canis lupus familiaris, Hepatocyte; settings: read-out: Drug metabolism
[7] = Absolute oral bioavailability in dog at 10 mg/kg administered as single dose; type: ADME, organism-based, Canis lupus familiaris; settings: in vivo
Summary of the method: (§2)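 Single oral dose of 10 mg/kg given to rats and dogs, n = 3 per species. Plasma Cmax, Tmax, AUC0–∞ and absolute oral bioavailability were derived from the plasma profiles.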

[8] = AUC (0 to infinity) in dog at 10 mg/kg, po administered as single dose; type: ADME, organism-based, Canis lupus familiaris; design: time infinity, dose 10 mg/kg, route oral; settings: plasma; summary of the method: as §2
[9] = Tmax in dog at 10 mg/kg, po administered as single dose; type: ADME, organism-based, Canis lupus familiaris; design: dose 10 mg/kg, route oral; settings: in vivo; summary of the method: as §2
[10] = Cmax in dog at 10 mg/kg, po administered as single dose; type: ADME, organism-based, Canis lupus familiaris; design: dose 10 mg/kg, route oral; settings: in vivo; summary of the method: as §2
[11] = Absolute oral bioavailability in rat at 10 mg/kg administered as single dose; type: ADME, organism-based; settings: in vivo; summary of the method: as §2
[12] = AUC (0 to infinity) in rat at 10 mg/kg, po administered as single dose; type: ADME, organism-based; design: time infinity, dose 10 mg/kg, route oral; settings: plasma
[13] = Tmax in rat at 10 mg/kg, po administered as single dose; type: ADME, organism-based; design: dose 10 mg/kg, route oral; settings: in vivo; summary of the method: as §2
[14] = Cmax in rat at 10 mg/kg, po administered as single dose; type: ADME, organism-based; design: dose 10 mg/kg, route oral; settings: in vivo; summary of the method: as §2
[15] = Efflux ratio of apparent permeability of the compound from basal to apical to apical to basal side of human Caco2 cells at 10 uM at pH 7.4 after 60 mins; type: ADME, cell-based; settings: Caco-2, pH 7.4
Summary of the method: (§3)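 Caco-2 monolayers; test compound at 10 µM; apparent permeability measured in secretory and absorptive directions at pH 5.5 and at pH 7.4, read after 60 min incubation; transport polarity taken as P_secretory/P_absorptive.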

[16] = Efflux ratio of apparent permeability of the compound from basal to apical to apical to basal side of human Caco2 cells at 10 uM at pH 5.5 after 60 mins; type: ADME, cell-based; settings: Caco-2, pH 5.5; summary of the method: as §3
[17] = Apparent permeability across human Caco2 cells at 10 uM at pH 7.4 after 60 mins; type: ADME, cell-based; settings: Caco-2, pH 7.4
Summary of the method: (§4)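 Caco-2 monolayers were exposed to compound at 10 µM and sampled after 60 min of incubation, at pH 5.5 or pH 7.4. Apparent permeability was measured in the absorptive and secretory directions, with efflux expressed as the secretory/absorptive ratio.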

[18] = Apparent permeability across human Caco2 cells at 10 uM at pH 5.5 after 60 mins; type: ADME, cell-based; settings: Caco-2, pH 5.5; summary of the method: as §4
[19] = target: Cytochrome P450 3A4 (Homo sapiens, UniProt P08684); assay: Inhibition of CYP3A4 in human liver microsomes using midazolam as substrate after 10 mins by LC/MS/MS analysis
[20] = tested on: Human immunodeficiency virus 1; assay: Antiviral activity against wild type HIV1 3B infected in human MT4 LTR-EGFP cells by EGFP reporter gene assay; type: functional, organism-based; settings: Human immunodeficiency virus 1, 3B

Sequence of Cytochrome P450 3A4 (P08684 whole entry): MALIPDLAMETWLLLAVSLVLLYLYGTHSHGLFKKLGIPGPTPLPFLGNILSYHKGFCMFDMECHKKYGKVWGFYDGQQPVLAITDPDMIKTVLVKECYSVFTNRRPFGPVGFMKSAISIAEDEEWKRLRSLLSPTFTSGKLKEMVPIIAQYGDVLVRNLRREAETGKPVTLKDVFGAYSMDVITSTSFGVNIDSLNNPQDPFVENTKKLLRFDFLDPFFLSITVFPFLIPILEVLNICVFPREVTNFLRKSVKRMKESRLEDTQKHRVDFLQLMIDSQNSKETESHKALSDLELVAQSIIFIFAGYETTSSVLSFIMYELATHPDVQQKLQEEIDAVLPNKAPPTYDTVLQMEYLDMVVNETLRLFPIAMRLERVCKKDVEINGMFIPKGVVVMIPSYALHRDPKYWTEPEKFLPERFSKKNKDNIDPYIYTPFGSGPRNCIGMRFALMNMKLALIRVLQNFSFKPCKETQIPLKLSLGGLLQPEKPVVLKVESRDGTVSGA

inhibition [1]: Active
AUC(0-inf) [2]: 6480 ng·h/mL
Cmax [3]: 2300 ng/mL
fold change (FC) [4]: 4.7
fold change (FC) [5]: 1.8
metabolised at 2 h, 2 µM [6]: 12%
bioavailability [7]: 1.37%
AUC(0-inf) [8]: 200 ng·h/mL
Tmax [9]: 1 h
Cmax [10]: 140 ng/mL
bioavailability [11]: 0.82%
AUC(0-inf) [12]: 10 ng·h/mL
Tmax [13]: 30 min
Cmax [14]: 10 ng/mL
efflux ratio at 1 h, 10 µM [15]: 22
efflux ratio at 1 h, 10 µM [16]: 26
Papp at 1 h, 10 µM [17]: 1.2 ×10⁻⁶ cm/s
Papp at 1 h, 10 µM [18]: 0.52 ×10⁻⁶ cm/s
IC50 [19]: 19 nM
EC50 [20]: 76 µM
Structure (SMILES): CC(C)CN(C[C@@H](O)[C@H](Cc1ccccc1)NC(=O)OCc1cncs1)C(=O)c1ccc2nc(N)sc2c1
